Test results published in ChEMBL document CHEMBL1147810, “Novel combretastatin analogues endowed with antitumor activity” (J Med Chem, 2006).
Activity calls are given as the source filed them. The calls are words filed in the database; no cut-off is given here.

Columns and labels:
BMEC = test: Antiproliferative activity against bovine BMEC; type: functional, cell-based; details: Bos taurus
How it was run: (§1)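 Cells plated, then exposed 24 h after seeding to graded drug concentrations for 24 h. Drug removed, 48 h recovery in drug-free medium, surviving cells stained with sulforhodamine B (OD 564). […] BMEC: primary bovine adrenal cultures in DMEM, 20% FCS, heparin, brain extract.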

MCF7-DOX = test: Antiproliferative activity against doxorubicin-resistant human MCF7-dx cells; type: functional, cell-based; how it was run: as §1
MeWo = test: Antiproliferative activity against human MeWo cells; type: functional, cell-based; how it was run: as §1
NCI-H460 [1] = test: Cell cycle arrest in NCI-H460 cells by accumulation at G1/0 phase cell at 3 nM post 24 hrs treatment and 24 hrs recovery; type: functional, Homo sapiens
NCI-H460 [2] = test: Cell cycle arrest in NCI-H460 cells by accumulation at G2/M phase cell at 3 nM post 24 hrs treatment and 48 hrs recovery
A2780 [3] = test: Antiproliferative activity against human A2780 cells; type: functional, cell-based; how it was run: as §1
MCF7 = test: Antiproliferative activity against human MCF7 cells; type: functional, cell-based; how it was run: as §1
NCI-H460 [4] = test: Cell cycle arrest in NCI-H460 cells by accumulation at G2/M phase cell at 3 nM post 24 hrs treatment and 24 hrs recovery
NCI-H460 [5] = test: Cell cycle arrest in NCI-H460 cells by accumulation at G1/0 phase cell at 3 nM post 24 hrs treatment; type: functional, Homo sapiens
NCI-H460 [6] = test: Cell cycle arrest in NCI-H460 cells by accumulation at G1/0 phase cell at 3 nM post 24 hrs treatment and 48 hrs recovery; type: functional, Homo sapiens
A2780 [7] = test: Antiproliferative activity against doxorubicin-resistant human A2780-dx cells; type: functional, cell-based; how it was run: as §1
IGROV-1 = test: Antiproliferative activity against human IGROV1 cells; type: functional, cell-based; how it was run: as §1
NCI-H460 [8] = test: Cell cycle arrest in NCI-H460 cells by accumulation at S phase cell at 3 nM post 24 hrs treatment and 24 hrs recovery
NCI-H460 [9] = test: Cell cycle arrest in NCI-H460 cells by accumulation at S phase cell at 3 nM post 24 hrs treatment and 48 hrs recovery
NCI-H460 [10] = test: Cell cycle arrest in NCI-H460 cells by accumulation at S phase cell at 3 nM post 24 hrs treatment
NCI-H460 [11] = test: Cell cycle arrest in NCI-H460 cells by accumulation at G2/M phase cell at 3 nM post 24 hrs treatment
HUVEC = test: Antiproliferative activity against human HUVEC; type: functional, cell-based; how it was run: as §1
HCT-116 = test: Antiproliferative activity against human HCT116 cells; type: functional, cell-based; how it was run: as §1
NCI-H460 [12] = test: Antitumor activity in CD1 mice implanted with NCI-H460 xenografts at 60 mg/kg, po; type: functional, organism-based; set-up: dose 60 mg/kg; details: Homo sapiens
How it was run: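 NCI-H460 cells (3.0 × 10⁶ in HBSS) injected sc into right flank of female CD-1 nude mice; groups of eight once tumors reached ~30 mg (day 5). Oral 60 mg/kg twice daily, 5 days/week for 3 weeks; controls got vehicle. Caliper volumes (length × width²/2) twice weekly; toxicity scored as % max body-weight loss; Mann-Whitney U test.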

NCI-H460 [13] = test: Antiproliferative activity against human H460 cells; type: functional, cell-based; how it was run: as §1

SMILES: COc1cc(/C=C\c2cc(O)c3c(-c4ccccc4)csc3c2)cc(OC)c1OC
- IC50 (BMEC): > 2000 nM

SMILES: COc1cc(/C=C/c2cc(O)c3c(-c4ccccc4)csc3c2)cc(OC)c1OC
- IC50 (BMEC): > 20000 nM

SMILES: COc1cc(/C=C/c2cc(O)c3cc(-c4ccccc4)oc3c2)cc(OC)c1OC
- IC50 (BMEC): > 20000 nM

SMILES: COc1cc(/C=C\c2cc(O)c3cc(C)sc3c2)cc(OC)c1OC
- IC50 (BMEC): 23 nM

SMILES: COc1cc(/C=C/c2cc(OC)c3ccoc3c2)cc(OC)c1OC
- IC50 (BMEC): 75000 nM

SMILES: COc1cc(/C=C/c2ccc3cc[nH]c3c2)cc(OC)c1OC
- IC50 (BMEC): 1900 nM

SMILES: COc1cc(/C=C\c2cc(OC)c3ccoc3c2)cc(OC)c1OC
- IC50 (BMEC): 7500 nM

SMILES: COc1cc(/C=C\c2cc(O)c3cc(-c4ccccc4)sc3c2)cc(OC)c1OC
- IC50 (BMEC): 23000 nM

SMILES: COc1cc(/C=C/c2cc(O)c3cc(C)sc3c2)cc(OC)c1OC
- IC50 (BMEC): 840 nM

SMILES: COc1cc(/C=C/c2cc(O)c3cc(C)oc3c2)cc(OC)c1OC
- IC50 (BMEC): 12300 nM

SMILES: COc1cc(/C=C/c2cc(O)c3cc(-c4ccccc4)sc3c2)cc(OC)c1OC
- IC50 (BMEC): 38000 nM

SMILES: COc1ccc(/C=C\c2cc(OC)c(OC)c(OC)c2)cc1O [COMBRETASTATIN A4]
- IC50 (MCF7-DOX): 2.3 nM
- IC50 (MeWo): 4 nM
- Activity (NCI-H460 [1]): 62%
- Activity (NCI-H460 [2]): 27%
- IC50 (A2780 [3]): 2.19 nM
- IC50 (MCF7): 2 nM
- Activity (NCI-H460 [4]): 16%
- Activity (NCI-H460 [5]): 8%
- Activity (NCI-H460 [6]): 55%
- IC50 (A2780 [7]): 1.66 nM
- IC50 (IGROV-1): 10.3 nM
- Activity (NCI-H460 [8]): 22%
- Activity (NCI-H460 [9]): 18%
- Activity (NCI-H460 [10]): 12%
- Activity (NCI-H460 [11]): 79%
- IC50 (HUVEC): 1.5 nM
- IC50 (HCT-116): 1.9 nM

SMILES: COc1cc(/C=C\c2cc(OP(=O)(O)O)c3ccsc3c2)cc(OC)c1OC
- IC50 (MCF7-DOX): 487 nM
- IC50 (MeWo): 830 nM
- Activity (NCI-H460 [12]): Active
- IC50 (A2780 [3]): 500 nM
- IC50 (MCF7): 639 nM
- IC50 (BMEC): 640 nM
- IC50 (A2780 [7]): 750 nM
- IC50 (IGROV-1): 1610 nM
- IC50 (NCI-H460 [13]): 620 nM
- IC50 (HUVEC): 83 nM
- IC50 (HCT-116): 3000 nM

SMILES: COc1cc(/C=C\c2cc(O)c3cc(C)oc3c2)cc(OC)c1OC
- IC50 (BMEC): 93 nM

SMILES: COc1cc(/C=C\c2cc(O)c3cc(-c4ccccc4)oc3c2)cc(OC)c1OC
- IC50 (BMEC): > 2000 nM

SMILES: COc1cc(/C=C\c2ccc3cc[nH]c3c2)cc(OC)c1OC
- IC50 (BMEC): 28 nM
